Experimental data reported in ChEMBL document CHEMBL4665666, “Discovery and characterization of trypanocidal cysteine protease inhibitors from the 'malaria box'” (Eur J Med Chem, 2019).

Assays:
[1] = biological target: Cruzipain (Trypanosoma cruzi) (UniProt P25779); assay: Inhibition of recombinant Trypanosoma cruzi cruzain at 10 uM preincubated with enzyme for 5 mins followed by substrate addition in absence of BSA relative to control
Procedure, shortened: (§1)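 For BSA sensitivity, compound was held 5 min with BSA (2 mg/mL in 0.001% Triton X-100), then 5 min with 1 nM cruzain, before substrate was added and activity monitored. Parallel runs omitted BSA under otherwise identical conditions.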

[2] = biological target: Rhodesain (Trypanosoma brucei rhodesiense) (UniProt Q95PM0); assay: Inhibition of recombinant Trypanosoma brucei rhodesain expressed in Pichia pastoris at 10 uM using Z-FR-AMC as substrate preincubated for 10 mins followed by substrate addition and measured at 12 sec interval for 5 mins by fluorimetric analysis relative to control; conditions: time 15.0 min
Procedure, shortened: (§2)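 Recombinant rhodesain or cruzain (1 nM) in 0.1 M sodium acetate pH 5.5, 0.01% Triton X-100, 1 mM β-mercaptoethanol. Compound at a single concentration, either without or after 10 min enzyme pre-incubation. Z-FR-AMC 2.5 µM, read at 340/440 nm every 12 s for 5 min. Inhibition is relative to DMSO, with E-64 as positive control. Done in duplicate (primary screen) or triplicate.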

[3] = biological target: Cruzipain (Trypanosoma cruzi) (UniProt P25779); assay: Inhibition of recombinant Trypanosoma cruzi cruzain at 10 uM using Z-FR-AMC as substrate preincubated for 10 mins followed by substrate addition and measured at 12 sec interval for 5 mins by fluorimetric analysis relative to control; conditions: time 15.0 min; procedure, shortened: as §2
[4] = biological target: Cruzipain (Trypanosoma cruzi) (UniProt P25779); assay: Inhibition of recombinant Trypanosoma cruzi cruzain at 10 uM preincubated for 10 mins in presence of 0.01% Triton X-100 relative to control
Procedure, shortened: (§3)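 To test detergent sensitivity, cruzain was pre-incubated 10 min at room temperature with compound with no Triton X-100, 0.01% or 0.1% Triton X-100. Cleavage of Z-FR-AMC was then followed at pH 5.5 in acetate buffer. Percent inhibition was compared across detergent levels.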

[5] = biological target: Cruzipain (Trypanosoma cruzi) (UniProt P25779); assay: Inhibition of recombinant Trypanosoma cruzi cruzain at 10 uM preincubated with BSA for 5 mins followed by incubation with enzyme for 5 mins followed by substrate addition relative to control; conditions: time 10.0 min; procedure, shortened: as §1
[6] = biological target: Rhodesain (Trypanosoma brucei rhodesiense) (UniProt Q95PM0); assay: Inhibition of recombinant Trypanosoma brucei rhodesain expressed in Pichia pastoris at 5 uM using Z-FR-AMC as substrate and measured at 12 sec interval for 5 mins without preincubation by fluorimetric analysis relative to control
Procedure, shortened: as §2, with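 “pre-incubation.” for “pre-incubation. Z-FR-AMC 2.5 µM, read at 340/440 nm every 12 s for 5 min.”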

[7] = biological target: Rhodesain (Trypanosoma brucei rhodesiense) (UniProt Q95PM0); assay: Inhibition of recombinant Trypanosoma brucei rhodesain expressed in Pichia pastoris at 5 uM using Z-FR-AMC as substrate preincubated for 10 mins followed by substrate addition and measured at 12 sec interval for 5 mins by fluorimetric analysis relative to control; conditions: time 15.0 min
Procedure, shortened: as §2, with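 “pre-incubation.” for “pre-incubation. Z-FR-AMC 2.5 µM, read at 340/440 nm every 12 s for 5 min.”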

Cruzipain = Cruzipain (Trypanosoma cruzi, UniProt P25779); assay: Inhibition of recombinant Trypanosoma cruzi cruzain using Z-FR-AMC as substrate and measured at 12 sec interval for 5 mins without preincubation by fluorimetric analysis
Procedure, shortened: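 Cruzain (recombinant, 1 nM) in 0.1 M sodium acetate pH 5.5 with 0.01% Triton X-100 and 1 mM β-mercaptoethanol; Z-FR-AMC 2.5 µM, read at 340/440 nm every 12 s for 5 min, with or without 10 min enzyme–compound pre-incubation. […] For mechanism and Ki, 0.3–20.0 µM substrate and five inhibitor levels were used, with Lineweaver-Burk plots.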

[8] = biological target: Cruzipain (Trypanosoma cruzi) (UniProt P25779); assay: Inhibition of recombinant Trypanosoma cruzi cruzain at 5 uM using Z-FR-AMC as substrate and measured at 12 sec interval for 5 mins without preincubation by fluorimetric analysis relative to control
Procedure, shortened: as §2, with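 “pre-incubation.” for “pre-incubation. Z-FR-AMC 2.5 µM, read at 340/440 nm every 12 s for 5 min.”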

[9] = biological target: Rhodesain (Trypanosoma brucei rhodesiense) (UniProt Q95PM0); assay: Inhibition of recombinant Trypanosoma brucei rhodesain expressed in Pichia pastoris at 10 uM using Z-FR-AMC as substrate and measured at 12 sec interval for 5 mins without preincubation by fluorimetric analysis relative to control; procedure, shortened: as §2
[10] = biological target: Cruzipain (Trypanosoma cruzi) (UniProt P25779); assay: Inhibition of recombinant Trypanosoma cruzi cruzain at 10 uM preincubated for 10 mins in absence of Triton X-100 relative to control; procedure, shortened: as §3
[11] = biological target: Cruzipain (Trypanosoma cruzi) (UniProt P25779); assay: Inhibition of recombinant Trypanosoma cruzi cruzain at 10 uM preincubated for 10 mins in presence of 0.1% Triton X-100 relative to control; procedure, shortened: as §3
[12] = biological target: Cruzipain (Trypanosoma cruzi) (UniProt P25779); assay: Inhibition of recombinant Trypanosoma cruzi cruzain at 10 uM using Z-FR-AMC as substrate and measured at 12 sec interval for 5 mins without preincubation by fluorimetric analysis relative to control; procedure, shortened: as §2
[13] = test system: Trypanosoma brucei brucei; assay: Trypanocidal activity against Trypanosoma brucei brucei Squib 427 assessed as reduction in parasite viability; format: functional, organism-based
[14] = test system: Trypanosoma brucei rhodesiense; assay: Trypanocidal activity against Trypanosoma brucei rhodesiense STI B900 assessed as reduction in parasite viability; format: functional, organism-based
Trypanosoma cruzi = assay: Trypanocidal activity against Trypanosoma cruzi Tulahuen C4 assessed as reduction in parasite viability; format: functional, organism-based
[15] = biological target: Cruzipain (Trypanosoma cruzi) (UniProt P25779); assay: Inhibition of recombinant Trypanosoma cruzi cruzain at 5 uM using Z-FR-AMC as substrate preincubated for 10 mins followed by substrate addition and measured at 12 sec interval for 5 mins by fluorimetric analysis relative to control; conditions: time 15.0 min
Procedure, shortened: as §2, with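 “pre-incubation.” for “pre-incubation. Z-FR-AMC 2.5 µM, read at 340/440 nm every 12 s for 5 min.”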

[16] = biological target: Rhodesain (Trypanosoma brucei rhodesiense) (UniProt Q95PM0); assay: Inhibition of recombinant Trypanosoma brucei rhodesain expressed in Pichia pastoris at 2.5 uM using Z-FR-AMC as substrate and measured at 12 sec interval for 5 mins without preincubation by fluorimetric analysis relative to control
Procedure, shortened: (§4)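 Run with no pre-incubation or with 10 min enzyme-compound pre-incubation. Fluorescence read at 340/440 nm. Concentration was set by solubility under assay conditions. Inhibition is against DMSO, with E-64 as positive control; triplicate.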

[17] = biological target: Rhodesain (Trypanosoma brucei rhodesiense) (UniProt Q95PM0); assay: Inhibition of recombinant Trypanosoma brucei rhodesain expressed in Pichia pastoris at 2.5 uM using Z-FR-AMC as substrate preincubated for 10 mins followed by substrate addition and measured at 12 sec interval for 5 mins by fluorimetric analysis relative to control; conditions: time 15.0 min; procedure, shortened: as §4
[18] = biological target: Cruzipain (Trypanosoma cruzi) (UniProt P25779); assay: Inhibition of recombinant Trypanosoma cruzi cruzain at 2.5 uM using Z-FR-AMC as substrate preincubated for 10 mins followed by substrate addition and measured at 12 sec interval for 5 mins by fluorimetric analysis relative to control; conditions: time 15.0 min; procedure, shortened: as §2
[19] = biological target: Cruzipain (Trypanosoma cruzi) (UniProt P25779); assay: Inhibition of recombinant Trypanosoma cruzi cruzain at 2.5 uM using Z-FR-AMC as substrate and measured at 12 sec interval for 5 mins without preincubation by fluorimetric analysis relative to control; procedure, shortened: as §2

Rhodesain (Trypanosoma brucei rhodesiense), sequence (Q95PM0 1-450): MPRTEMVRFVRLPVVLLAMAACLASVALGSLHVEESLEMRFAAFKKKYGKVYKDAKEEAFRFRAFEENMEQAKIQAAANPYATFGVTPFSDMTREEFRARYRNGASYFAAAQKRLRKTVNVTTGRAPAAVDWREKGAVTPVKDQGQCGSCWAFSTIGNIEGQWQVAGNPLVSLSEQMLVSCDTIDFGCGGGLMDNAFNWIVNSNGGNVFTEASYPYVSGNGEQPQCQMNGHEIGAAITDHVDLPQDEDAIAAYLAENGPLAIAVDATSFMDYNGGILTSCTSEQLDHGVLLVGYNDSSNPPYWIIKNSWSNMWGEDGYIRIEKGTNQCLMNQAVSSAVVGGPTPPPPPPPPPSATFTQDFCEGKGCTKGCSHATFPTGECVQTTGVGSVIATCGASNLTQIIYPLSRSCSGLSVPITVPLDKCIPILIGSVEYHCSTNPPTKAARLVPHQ
Cruzipain (Trypanosoma cruzi), sequence (P25779 123-467 limits assumed): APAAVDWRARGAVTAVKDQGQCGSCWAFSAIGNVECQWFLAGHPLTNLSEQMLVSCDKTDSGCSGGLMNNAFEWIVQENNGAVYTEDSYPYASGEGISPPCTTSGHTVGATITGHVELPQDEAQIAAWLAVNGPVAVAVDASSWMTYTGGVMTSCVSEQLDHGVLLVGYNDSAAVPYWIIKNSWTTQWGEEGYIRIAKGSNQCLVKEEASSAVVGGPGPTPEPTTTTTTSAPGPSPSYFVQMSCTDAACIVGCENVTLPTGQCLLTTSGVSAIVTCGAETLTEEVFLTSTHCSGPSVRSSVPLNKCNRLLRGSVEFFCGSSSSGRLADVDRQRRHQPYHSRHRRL
Cruzipain, sequence (P25779 whole entry): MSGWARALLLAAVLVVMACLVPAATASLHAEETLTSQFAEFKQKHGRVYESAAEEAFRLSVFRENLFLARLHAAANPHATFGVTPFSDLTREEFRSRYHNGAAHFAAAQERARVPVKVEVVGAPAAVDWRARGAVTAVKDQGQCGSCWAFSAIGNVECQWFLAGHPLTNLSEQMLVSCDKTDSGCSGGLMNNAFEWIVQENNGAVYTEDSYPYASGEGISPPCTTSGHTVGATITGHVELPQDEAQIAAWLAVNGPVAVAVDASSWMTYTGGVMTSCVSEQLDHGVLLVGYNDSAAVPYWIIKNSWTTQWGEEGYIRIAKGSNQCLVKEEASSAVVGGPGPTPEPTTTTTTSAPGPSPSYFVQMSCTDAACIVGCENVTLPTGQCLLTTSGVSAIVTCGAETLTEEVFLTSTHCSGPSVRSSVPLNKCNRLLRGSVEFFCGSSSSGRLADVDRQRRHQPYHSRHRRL

Row | Structure (SMILES) | inhibition [6] | inhibition [7] | inhibition [8] | IC50 [13] | IC50 [14] | IC50 (Trypanosoma cruzi) | inhibition [15] | further results
1 | CCOc1cccc(C(=O)Nc2ccc(-c3nc4ccccc4[nH]3)cc2)c1 | 53.7% | 75.6% | 88.1% | 32 µM | 32 µM | 32 µM | 72.7% | inhibition [1]: 97.9%; inhibition [2]: 100%; inhibition [3]: 100%; inhibition [4]: 100%; inhibition [5]: 16%; IC50 (Cruzipain): 2.6 µM; inhibition [9]: 46%; inhibition [10]: 100%; inhibition [11]: 34.6%; inhibition [12]: 89%
2 | Cc1ccc(C(=O)c2oc3ccc4c(C)cc(=O)oc4c3c2C)cc1 | 60.4% | 77.1% | 53.6% | 32 µM | 32 µM | 32 µM | 69% | inhibition [16]: 8%; inhibition [17]: 12%; inhibition [18]: 11%; inhibition [19]: 3%
